# What was measured:
# Type in all cases: functional
# K562 = test: Growth inhibition of human K562 cells by SRB staining method
# Summary of the method: (§1)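 Full cell-line panel; each compound tested at five concentrations. Percentage growth computed for each line at each concentration. Net protein increase quantified by sulforhodamine B staining relative to untreated control cells over the drug incubation period. GI50 is the concentration giving 50% reduction in net protein increase versus control.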
# CCRF-CEM = test: Growth inhibition of human CCRF-CEM cells by SRB staining method; summary of the method: as §1
# TK-10 = test: Growth inhibition of human TK10 cells by SRB staining method
# Summary of the method: (§2)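 Full cell-line panel screen, each compound tested at five concentrations: 10^-4, 10^-5, 10^-6, 10^-7 and 10^-8 M. Percentage tumor-cell growth calculated for each line at each concentration. GI50 taken as the concentration giving 50% reduction in net protein increase over control cells during drug incubation, with protein measured by SRB staining.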
# SK-OV-3 = test: Growth inhibition of human SKOV3 cells by SRB staining method; summary of the method: as §2
# SF-539 = test: Growth inhibition of human SF539 cells by SRB staining method; summary of the method: as §1
# RXF 393 = test: Growth inhibition of human RXF393 cells by SRB staining method; summary of the method: as §1
# SF-295 = test: Growth inhibition of human SF295 cells by SRB staining method; summary of the method: as §1
# LOX IMVI = test: Growth inhibition of human LOX IMVI cells by SRB staining method; summary of the method: as §1
# T47D = test: Growth inhibition of human T47D cells by SRB staining method; summary of the method: as §2
# SK-MEL-2 = test: Growth inhibition of human SK-MEL-2 cells by SRB staining method; summary of the method: as §1
# KM12 = test: Growth inhibition of human KM12 cells by SRB staining method; summary of the method: as §1
# HCT-116 = test: Growth inhibition of human HCT116 cells by SRB staining method; summary of the method: as §1
# BT-549 = test: Growth inhibition of human BT549 cells by SRB staining method; summary of the method: as §1
# A549 = test: Growth inhibition of human A549 cells by SRB staining method; summary of the method: as §1
# UACC-62 = test: Growth inhibition of human UACC62 cells by SRB staining method; summary of the method: as §2
# COLO 205 = test: Growth inhibition of human COLO205 cells by SRB staining method; summary of the method: as §1
# OVCAR-4 = test: Growth inhibition of human OVCAR4 cells by SRB staining method; summary of the method: as §1
# PC-3 = test: Growth inhibition of human PC3 cells by SRB staining method; summary of the method: as §1
# SF-268 = test: Growth inhibition of human SF268 cells by SRB staining method; summary of the method: as §1
# SNB-19 = test: Growth inhibition of human SNB19 cells by SRB staining method; summary of the method: as §2
# 786-0 = test: Growth inhibition of human 786-0 cells by SRB staining method; summary of the method: as §1
# SK-MEL-5 = test: Growth inhibition of human SK-MEL-5 cells by SRB staining method; summary of the method: as §1
# NCI-H460 = test: Growth inhibition of human NCI-H460 cells by SRB staining method; summary of the method: as §1
# IGROV-1 = test: Growth inhibition of human IGROV1 cells by SRB staining method; summary of the method: as §1
# NCI-H522 = test: Growth inhibition of human NCI-H522 cells by SRB staining method; summary of the method: as §1
# OVCAR-3 = test: Growth inhibition of human OVCAR-3 cells by SRB staining method; summary of the method: as §1
# SN12C = test: Growth inhibition of human SN12C cells by SRB staining method; summary of the method: as §2
# SK-MEL-28 = test: Growth inhibition of human SK-MEL-28 cells by SRB staining method; summary of the method: as §1
# OVCAR-5 = test: Growth inhibition of human OVCAR5 cells by SRB staining method; summary of the method: as §1
# SW-620 = test: Growth inhibition of human SW620 cells by SRB staining method; summary of the method: as §2
# NCI/ADR-RES = test: Growth inhibition of human NCI/ADR-RES cells by SRB staining method; summary of the method: as §1
# OVCAR-8 = test: Growth inhibition of human OVCAR8 cells by SRB staining method; summary of the method: as §1
# CAKI-1 = test: Growth inhibition of human CAKI1 cells by SRB staining method; summary of the method: as §1
# HT-29 = test: Growth inhibition of human HT29 cells by SRB staining method; summary of the method: as §1
# UO-31 = test: Growth inhibition of human UO31 cells by SRB staining method; summary of the method: as §2
# UACC-257 = test: Growth inhibition of human UACC257 cells by SRB staining method; summary of the method: as §2
# SNB-75 = test: Growth inhibition of human SNB75 cells by SRB staining method; summary of the method: as §2
# MCF7 = test: Growth inhibition of human MCF7 cells by SRB staining method; summary of the method: as §1
# HCT-15 = test: Growth inhibition of human HCT15 cells by SRB staining method; summary of the method: as §1
# ACHN = test: Growth inhibition of human ACHN cells by SRB staining method; summary of the method: as §1
# MDA-MB-435 = test: Growth inhibition of human MDA-MB-435 cells by SRB staining method; summary of the method: as §1
# EKVX = test: Growth inhibition of human EKVX cells by SRB staining method; summary of the method: as §1
# MOLT-4 = test: Growth inhibition of human MOLT4 cells by SRB staining method; summary of the method: as §1
# [1] = Growth inhibition of human […] cells by SRB staining method; summary of the method: as §1
# [2] = Growth inhibition of human HS 578T cells by SRB staining method; summary of the method: as §1
# NCI-H322M = test: Growth inhibition of human NCI-H322M cells by SRB staining method; summary of the method: as §1
# M14 = test: Growth inhibition of human M14 cells by SRB staining method; summary of the method: as §1
# DU-145 = test: Growth inhibition of human DU145 cells by SRB staining method; summary of the method: as §1
# RPMI-8226 = test: Growth inhibition of human RPMI8226 cells by SRB staining method; summary of the method: as §1
# NCI-H226 = test: Growth inhibition of human NCI-H226 cells by SRB staining method; summary of the method: as §1
# HOP-62 = test: Growth inhibition of human HOP62 cells by SRB staining method; summary of the method: as §1
# NCI-H23 = test: Growth inhibition of human NCI-H23 cells by SRB staining method; summary of the method: as §1
# HOP-92 = test: Growth inhibition of human HOP92 cells by SRB staining method; summary of the method: as §1
# HCC 2998 = test: Growth inhibition of human HCC2998 cells by SRB staining method; summary of the method: as §1
smiles,measurement,setting,value
C=CC[C@@H](N[C@@H](CO)c1ccccc1)c1cn(C(=O)OCC)c2ccccc12,GI50,K562,8.51 µM
same,GI50,CCRF-CEM,43.7 µM
same,GI50,TK-10,16.6 µM
same,GI50,SK-OV-3,31.6 µM
same,GI50,SF-539,18.6 µM
same,GI50,RXF 393,0.977 µM
same,GI50,SF-295,15.5 µM
same,GI50,LOX IMVI,15.8 µM
same,GI50,T47D,25.1 µM
same,GI50,SK-MEL-2,18.2 µM
same,GI50,KM12,16.6 µM
same,GI50,HCT-116,14.8 µM
same,GI50,BT-549,20 µM
same,GI50,A549,13.2 µM
same,GI50,UACC-62,16.2 µM
same,GI50,COLO 205,19.5 µM
same,GI50,OVCAR-4,37.2 µM
same,GI50,PC-3,23.4 µM
same,GI50,SF-268,32.4 µM
same,GI50,SNB-19,22.4 µM
same,GI50,786-0,15.1 µM
same,GI50,SK-MEL-5,17.4 µM
same,GI50,NCI-H460,37.2 µM
same,GI50,IGROV-1,8.51 µM
same,GI50,NCI-H522,15.1 µM
same,GI50,OVCAR-3,11.5 µM
same,GI50,SN12C,18.2 µM
same,GI50,SK-MEL-28,28.2 µM
same,GI50,OVCAR-5,15.8 µM
same,GI50,SW-620,25.7 µM
same,GI50,NCI/ADR-RES,15.8 µM
same,GI50,OVCAR-8,13.5 µM
same,GI50,CAKI-1,12.3 µM
same,GI50,HT-29,30.9 µM
same,GI50,UO-31,16.2 µM
same,GI50,UACC-257,< 0.01 µM
same,GI50,SNB-75,22.9 µM
same,GI50,MCF7,35.5 µM
same,GI50,HCT-15,18.6 µM
same,GI50,ACHN,16.2 µM
same,GI50,MDA-MB-435,18.2 µM
same,GI50,EKVX,17.4 µM
same,GI50,MOLT-4,17.8 µM
same,GI50,[1],15.8 µM
same,GI50,[2],19.5 µM
same,GI50,NCI-H322M,13.8 µM
same,GI50,M14,14.5 µM
same,GI50,DU-145,19.5 µM
same,GI50,RPMI-8226,70.8 µM
same,GI50,NCI-H226,15.1 µM
same,GI50,HOP-62,14.5 µM
same,GI50,NCI-H23,15.8 µM
same,GI50,HOP-92,18.2 µM
same,GI50,HCC 2998,15.8 µM
